Experimental findings from ChEMBL document CHEMBL2429765 (J Med Chem, 2013) are described below.

One series in a line: in vitro. The settings on record: human, liver microsomes. For orientation: Liver microsomes are a subcellular fraction often used to study metabolism.
The nature of series [1]: Oral bioavailability in rat. Type of series: ADME, organism-based. The settings on record: in vivo.
The nature of series [2]: Half life in rat. Type of series: ADME, organism-based. The settings on record: in vivo.
Series [3] is described as follows: Volume of distribution at steady state in rat. Type of series: ADME, organism-based. The settings on record: in vivo, read-out: Vdss.
A short description of series [4]: Plasma clearance in rat. Type of series: ADME, organism-based.
The nature of series [5]: Partition coefficient of the compound at pH 7.4. Type of series: physicochemical. The settings on record: octanol/water. A digest of the protocol:
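cLogD at pH 7.4 calculated with ACD pchbat version 9.3.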

The term microsomal CLint denotes the rate of metabolic loss divided by the concentration. High values mean faster metabolism, low ones greater metabolic stability. The bioavailability is dose-corrected exposure relative to a reference, in per cent. The low end stands for little systemic uptake, the high end for much systemic uptake. Broadly, the half-life is the time needed for the level to fall by half in the phase considered. The term clearance denotes a measure of how efficiently the substance is removed, as volume per time. A higher clearance goes with efficient removal. A word on the logD: it is lipophilicity at a set pH, counting ionised and neutral species. A high value points to a more lipophilic compound.

A value given as a limit tells only on which side of the number the result lay.

`N#Cc1cccc(-c2ccc3nnc(Cc4ccc5ncccc5c4)n3n2)c1` returned an intrinsic metabolic clearance (microsomal CLint) at 0.5 h, 1 µM in “in vitro” of 22.7 µL/min/mg.
Still for that read-out and setting: for `C[C@@H](c1c[nH]c2ncccc12)c1nnc2ccc(-c3ccc(C#N)cc3)nn12` the value was 28 µL/min/mg; for `CC(C)Nc1ccc2nnc([C@@H](C)c3c[nH]c4ncccc34)n2n1`, 25 µL/min/mg.
`CCNc1ccc2nnc([C@@H](C)c3c[nH]c4ncccc34)n2n1` came in with a microsomal CLint at 0.5 h, 1 µM in the series “in vitro” of 18 µL/min/mg.
In the case of `C[C@@H](c1ccc2ncccc2c1)c1nnc2ccc(-c3cnn(C)c3)nn12`, in series [1], the bioavailability came out at 58%. The same compound gave a half-life in series [2] of 1.9 h. Moreover, the Vd in series [3] came to 3.5 L/kg. The compound further displayed a clearance in series [4] of 21 mL/min/kg. The compound also returned a logD in series [5] of 2.05. For the same compound, in the series “in vitro”, the intrinsic metabolic clearance (microsomal CLint) at 0.5 h, 1 µM was less than 7.6 µL/min/mg.
As to `Nc1ccc2nnc(Cc3ccc4ncccc4c3)n2n1`, the intrinsic metabolic clearance (microsomal CLint) at 0.5 h, 1 µM in “in vitro” was less than 7.6 µL/min/mg.
Regarding `CN(C)c1ccc2nnc(Cc3ccc4ncccc4c3)n2n1`, in “in vitro”, the microsomal CLint at 0.5 h, 1 µM is 35 µL/min/mg.
On to `C[C@@H](c1ccc2ncccc2c1)c1nnc2ccc(-c3ccc(F)c(F)c3)nn12`, for which the bioavailability in series [1] is 52%. Also, in series [2], the half-life was 3.6 h. In addition, the Vd in series [3] turned out to be 3.6 L/kg. In series [4], this compound came in with a clearance of 31 mL/min/kg. Moreover, the log distribution coefficient (logD) in series [5] was found to be 3.07. The microsomal CLint at 0.5 h, 1 µM in “in vitro” stood at 13.4 µL/min/mg.
Regarding `COc1ccc(-c2ccc3nnc([C@@H](C)c4ccc5ncccc5c4)n3n2)cc1F`, the intrinsic clearance (microsomal CLint) at 0.5 h, 1 µM in “in vitro” was found to be 281 µL/min/mg.
Still for that read-out and setting: to `COc1ccc(-c2ccc3nnc([C@@H](C)c4ccc5ncccc5c4)n3n2)cc1C` belongs 304 µL/min/mg; to `Cc1cccc(-c2ccc3nnc([C@@H](C)c4ccc5ncccc5c4)n3n2)c1`, 81.8 µL/min/mg.
In the case of `C[C@@H](c1ccc2ncccc2c1)c1nnc2ccc(-c3cccc(C#N)c3)nn12`, in series [1], the bioavailability was 13%. The same compound showed a half-life in series [2] of 4.8 h. Further, the Vd in series [3] is 4.9 L/kg. Moreover, the clearance in series [4] is 22 mL/min/kg. This compound yielded a logD in series [5] of 2.8. Also, the microsomal CLint at 0.5 h, 1 µM in “in vitro” came out at 17.9 µL/min/mg.
On to `C[C@@H](c1ccc2ncccc2c1)c1nnc2ccc(-c3ccc(C#N)cc3)nn12`, for which, in “in vitro”, the intrinsic metabolic clearance (microsomal CLint) at 0.5 h, 1 µM is 12.1 µL/min/mg.
On the same count and under the same terms, for `C[C@@H](c1ccc2ncccc2c1)c1nnc2ccc(-c3ccccc3C#N)nn12` the value was 23.1 µL/min/mg.
In the series “in vitro”, `C[C@@H](c1ccc2ncccc2c1)c1nnc2ccc(-c3ccc4c(c3)OCCO4)nn12` returned an intrinsic metabolic clearance (microsomal CLint) at 0.5 h, 1 µM of 304 µL/min/mg.
Still for that read-out and setting: to `CNC(=O)c1ccc(-c2ccc3nnc([C@@H](C)c4ccc5ncccc5c4)n3n2)cc1` belongs 12.2 µL/min/mg; to `CCS(=O)(=O)c1ccc(-c2ccc3nnc([C@@H](C)c4ccc5ncccc5c4)n3n2)cc1`, 10.4 µL/min/mg.
The same measure, in the same setting: for `C[C@@H](c1ccc2ncccc2c1)c1nnc2ccc(-c3ccc(S(C)(=O)=O)cc3)nn12` the value was less than 7.6 µL/min/mg.
Same read-out and setting: for `C[C@@H](c1ccc2ncccc2c1)c1nnc2ccc(-c3ccc(N(C)C)nc3)nn12` the value was 232 µL/min/mg.
With `C[C@@H](c1ccc2ncccc2c1)n1nnc2ncc(-c3cnn(C)c3)nc21`, the microsomal CLint at 0.5 h, 1 µM in “in vitro” is less than 7.6 µL/min/mg.
`C[C@@H](c1ccc2ncccc2c1)n1nnc2ncc(-c3cnn(CCO)c3)nc21` came in with an intrinsic metabolic clearance (microsomal CLint) at 0.5 h, 1 µM in “in vitro” of less than 7.6 µL/min/mg.
Still for that read-out and setting: for `CC(C)Nc1ccc2nnc([C@@H](C)c3ccc4ncccc4c3)n2n1` the value was 20.2 µL/min/mg; for `Cn1cc(-c2ccc3nnc(Cc4c[nH]c5ncccc45)n3n2)cn1`, less than 7.6 µL/min/mg; for `C[C@@H](c1c[nH]c2ncccc12)c1nnc2ccc(-c3cnn(C)c3)nn12`, less than 7.6 µL/min/mg.
Same read-out and setting: for `Fc1ccc(-c2ccc3nnc(Cc4ccc5ncccc5c4)n3n2)cc1F` the value was 13.4 µL/min/mg.
